The record followed here is PubChem BioAssay.

Calls of active or inactive are those of the source.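 The calls were made as follows, unless noted: active = potentiation averaged over duplicate wells exceeding buffer-only control mean by more than 3 SD; inactive = the rest.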

A short description of test [1]: thallium flux activation in parental CHO cells, counter-screen for KCNQ1 potentiator project (AID 493006;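 active = duplicate-averaged activation above buffer control mean plus 5 SD of those controls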). As to conditions: parental CHO-K1 cells, FluxOR thallium flux, at 10 µM; stronger effect = higher value. The method in brief:
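Material: parental CHO-K1 cells, FluxOR dye-loaded; Also added: Potassium/thallium depolarization pulse; Schedule: overnight 37 °C plating, 90 min dye, 20 min dark compound; Signal: kinetic FluxOR fluorescence, 10 s baseline, 110 s after stimulus.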
(In general: The purpose of a counterscreen is to sort out artefacts and off-target activity.)

Test [2] addresses Potassium voltage-gated channel subfamily KQT member 1 (Homo sapiens) (UniProt P51787). Kind of test: KCNQ1 potassium channel potentiators, confirmation, FluxOR thallium flux, CHO cells, duplicates (AID 493007).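 As to outcome: cells depolarized by a potassium plus thallium sulfate stimulus after compound.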 As to conditions: KCNQ1 cell line, FluxOR thallium flux fluorescence, at 10 µM; stronger effect = higher value, % of reference activator effect, buffer zero. The method, boiled down: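 System: KCNQ1-expressing CHO cell line; technique: kinetic thallium influx fluorescence with FluxOR dye, 10 s baseline, 110 s post-stimulus; timing: dye 90 min then compound 20 min, both at room temperature; controls: buffer-only wells as 0% and R-L3 activator as 100%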

In test [3] the target is Potassium voltage-gated channel subfamily KQT member 2 (Rattus norvegicus) (UniProt O88943). The test can be described thus: rat KCNQ2 channel potentiation, selectivity assay for KCNQ1 potentiator project, KCNQ2-CHO-K1 cells (AID 493009;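 active = mean duplicate potentiation above the buffer control mean plus 5 SD of buffer wells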;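 also: assay conditions were tuned for KCNQ1 rather than KCNQ2 modulators; signal is max minus min fluorescence divided by baseline after thallium stimulus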). As to conditions: FluxOR thallium flux fluorescence, at 10 µM; stronger effect = higher value, scaled: buffer 0, activator control 100.
Test [4] deals with Potassium voltage-gated channel subfamily KQT member 1 (Homo sapiens) (UniProt P51787). Kind of test: KCNQ1 channel current potentiators, confirmation, orthogonal assay for KCNQ1 potentiator project, IonWorks patch clamp, KCNQ1-CHO cells (AID 493184;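 active = current rise at least 3 SD above the untreated control mean in each of two repeat wells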;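 as to current potentiation: percent change of the same well's current before compound addition so 0% = no change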). As to conditions: automated patch clamp current, at 10 µM; stronger effect = higher value. The method in brief:
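Test system: KCNQ1-expressing CHO cells. Medium: pH 7.4 external bath. Probe or stimulus: voltage step from -90 mV holding to +40 mV, 2,000 ms. Compound: 10 µM final, single point. Detection: automated perforated-patch electrophysiology. Read-out: percent current increase versus pre-compound level. Repeats: two replicates.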
In general terms: The patch-clamp technique gives a direct electrical read-out from membranes.

Test [5] deals with Potassium voltage-gated channel subfamily E member 1 (Homo sapiens) + Potassium voltage-gated channel subfamily KQT member 1 (Homo sapiens) (UniProt P15382+P51787). Kind of test: KCNQ1/KCNE1 complex potentiators, confirmation, selectivity assay for KCNQ1 potentiator project, thallium flux, CHO-K1 KCNQ1/E1 cells (AID 493186;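 active = mean duplicate activation above the buffer control mean plus 5 SD of those controls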). Conditions: FluxOR thallium flux, at 10 µM; stronger effect = higher value. The method in brief: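 Material: CHO-K1 cells with KCNQ1/E1 / Timing: dye 90 min, compound 20 min, room temperature / Technique: kinetic thallium-sensitive FluxOR dye fluorescence / Read-out: percent activation scaled between buffer and R-L3 ratio signals / Replicates: tested in duplicate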
Chain of Potassium voltage-gated channel subfamily E member 1 (Homo sapiens) + Potassium voltage-gated channel subfamily KQT member 1 (Homo sapiens) (P51787 whole entry, looked up): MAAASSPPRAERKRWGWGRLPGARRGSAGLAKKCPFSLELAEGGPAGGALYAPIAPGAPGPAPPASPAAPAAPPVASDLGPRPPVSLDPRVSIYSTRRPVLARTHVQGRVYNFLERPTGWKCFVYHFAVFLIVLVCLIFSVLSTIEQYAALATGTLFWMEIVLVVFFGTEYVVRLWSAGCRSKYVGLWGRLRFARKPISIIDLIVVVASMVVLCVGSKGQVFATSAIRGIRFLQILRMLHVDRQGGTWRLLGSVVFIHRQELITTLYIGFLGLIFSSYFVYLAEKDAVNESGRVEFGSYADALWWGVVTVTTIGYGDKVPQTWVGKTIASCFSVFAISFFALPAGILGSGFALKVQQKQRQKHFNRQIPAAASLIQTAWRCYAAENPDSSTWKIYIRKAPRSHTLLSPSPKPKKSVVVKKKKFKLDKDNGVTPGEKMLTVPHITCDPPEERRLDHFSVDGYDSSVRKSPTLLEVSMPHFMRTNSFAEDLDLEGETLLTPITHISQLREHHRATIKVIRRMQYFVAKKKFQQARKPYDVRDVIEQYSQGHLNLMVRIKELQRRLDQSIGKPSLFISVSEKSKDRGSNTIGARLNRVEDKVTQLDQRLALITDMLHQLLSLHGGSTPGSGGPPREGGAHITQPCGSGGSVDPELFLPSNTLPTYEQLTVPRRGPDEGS

Chain of Potassium voltage-gated channel subfamily KQT member 2 (Rattus norvegicus) (O88943 whole entry, looked up): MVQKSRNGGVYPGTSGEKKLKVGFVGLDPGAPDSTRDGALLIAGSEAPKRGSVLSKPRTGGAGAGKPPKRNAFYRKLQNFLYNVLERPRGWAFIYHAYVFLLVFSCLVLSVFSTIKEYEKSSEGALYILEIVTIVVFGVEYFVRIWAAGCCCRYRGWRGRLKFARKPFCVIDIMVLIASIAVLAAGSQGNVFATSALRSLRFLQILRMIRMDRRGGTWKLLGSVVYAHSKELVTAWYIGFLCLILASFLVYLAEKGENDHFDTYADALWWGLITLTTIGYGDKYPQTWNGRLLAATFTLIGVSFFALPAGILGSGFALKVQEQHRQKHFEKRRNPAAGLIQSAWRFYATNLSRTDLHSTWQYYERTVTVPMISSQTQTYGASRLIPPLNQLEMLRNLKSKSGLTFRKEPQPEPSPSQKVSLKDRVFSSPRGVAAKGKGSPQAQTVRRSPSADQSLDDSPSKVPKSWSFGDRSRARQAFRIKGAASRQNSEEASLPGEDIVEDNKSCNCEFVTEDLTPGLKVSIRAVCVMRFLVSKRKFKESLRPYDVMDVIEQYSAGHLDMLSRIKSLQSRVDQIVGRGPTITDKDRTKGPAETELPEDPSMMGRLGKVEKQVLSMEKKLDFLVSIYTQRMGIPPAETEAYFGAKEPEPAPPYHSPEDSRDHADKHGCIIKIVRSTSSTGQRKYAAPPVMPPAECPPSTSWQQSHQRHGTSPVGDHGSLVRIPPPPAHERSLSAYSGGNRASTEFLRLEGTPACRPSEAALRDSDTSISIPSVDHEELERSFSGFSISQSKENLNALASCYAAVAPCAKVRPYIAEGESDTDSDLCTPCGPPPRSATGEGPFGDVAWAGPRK
Chain of Potassium voltage-gated channel subfamily KQT member 1 (Homo sapiens) (P51787 whole entry, looked up): as the sequence (P51787 whole entry, looked up) above

Take `O=C(NC1=NCCS1)c1ccc(N2CCCC2=O)cc1`: the result in test [1], in test [3], in test [4] and in test [5] was inactive. In addition, in test [2], the potentiation is 28.5% (active).
As for `COc1ccc(-c2csc(N(CCCN(C)C)C(=O)c3ccccc3C)n2)cc1`, the result in test [1], in test [2], in test [3], in test [4] and in test [5] was inactive.
With `CCOC(=O)c1c(C)nc2sc3c(=O)n(-c4ccc(OC)cc4)cnc3c2c1-c1ccc(OC)cc1`, the outcome in test [1], in test [2], in test [3], in test [4] and in test [5] was inactive.
Regarding `COc1cc(NC(=S)N2CCC(C(O)(c3ccccc3)c3ccccc3)CC2)cc(OC)c1`, the result in test [1], in test [4] and in test [5] was inactive. The potentiation in test [2] was 20.5% (active); in test [3] it was 156% (active).
For `Cc1ccc(C(=O)NC(=S)N(C)C2CCCCC2)cc1Br`, the outcome in test [1] and in test [4] was inactive. Also, the potentiation in test [2] was 61% (active); in test [3], 159% (active). In test [5], the activation was 40.1% (active).
Turning to `CCCCc1ccc(-c2csc(/C(C#N)=C/c3ccco3)n2)cc1`, the outcome in test [1], in test [3], in test [4] and in test [5] was inactive. Further, the potentiation in test [2] was 132% (active).
With `CCN(CC)S(=O)(=O)c1ccc(NC(=O)c2cccnc2Cl)c(NC(=O)c2cccnc2Cl)c1`, the result in test [1], in test [4] and in test [5] was inactive. In addition, the potentiation is 43% (active) in test [2] and 242% (active) in test [3].
As for `O=C(NNC(=S)NC(=O)c1ccc(Br)cc1)c1cccc([N+](=O)[O-])c1`, the result in test [1], in test [2], in test [3], in test [4] and in test [5] was inactive.
Take `Oc1c(Cl)cc(Cl)cc1/C=N/NC(=S)NC1CC2C=CC1C2` (stereo not given): the outcome in test [1], in test [2], in test [3], in test [4] and in test [5] was inactive.
In the case of `Cc1cc(/C=N/n2cnnc2)c(C)n1-c1ccc(Cl)cc1Cl`, the outcome in test [1], in test [2], in test [3] and in test [5] was inactive. Besides, the current potentiation in test [4] is 28.9% (active).
Take `COc1ccc(-c2nonc2NC(=O)c2oc3ccccc3c2C)cc1OC`: the result in test [1], in test [2], in test [3], in test [4] and in test [5] was inactive.
Consider `Cc1ccc(C(=O)NC(=S)N2CCN(c3cc(C)ccc3C)CC2)cc1`, for which the outcome in test [1], in test [3], in test [4] and in test [5] was inactive. For the same compound, the potentiation in test [2] is 50% (active).
`CCn1c(O)c(N=NC(=S)NCC2CCCO2)c2ccccc21` (stereo not given): the outcome in test [1], in test [2], in test [3], in test [4] and in test [5] was inactive.
As to `CC(Sc1cccc[n+]1[O-])c1ccccc1` (stereo not given), the result in test [1], in test [2], in test [3], in test [4] and in test [5] was inactive.
As to `COC(=O)c1sc(NC(=S)NC(=O)c2ccccc2)nc1C`, the result in test [1], in test [2], in test [3], in test [4] and in test [5] was inactive.
For the compound `CCn1c2ccccc2c2cc(CC(N)=O)ccc21`, the result in test [1], in test [2], in test [3], in test [4] and in test [5] was inactive.
With `CCn1c(SCC(=O)c2cccs2)nnc1-c1cccs1`, the outcome in test [1], in test [2], in test [3], in test [4] and in test [5] was inactive.
Consider `CC(C)CC(=O)Nc1nnc(SCC(=O)NCc2ccco2)s1`, for which the outcome in test [1], in test [2], in test [3], in test [4] and in test [5] was inactive.
As to `CC(C)CCn1c(SCC(=O)NC2CC2)nc2cc(Cl)ccc2c1=O`, the result in test [1], in test [2], in test [3], in test [4] and in test [5] was inactive.
On to `COc1cc(O)c2c(=O)c(-c3ccc(O[C@@H]4O[C@H](CO)[C@@H](O)[C@H](O)[C@H]4O)cc3)coc2c1`, for which the outcome in test [1], in test [2], in test [3], in test [4] and in test [5] was inactive.
Turning to `CCOC(=O)Cn1c(C(=O)OCC)cc2sccc21`, the result in test [1], in test [3], in test [4] and in test [5] was inactive. Besides, the potentiation in test [2] is 35.5% (active).
For the compound `COc1cc(OC)cc(-c2nnc(Nc3nc4c(F)cccc4s3)o2)c1`, the result in test [1], in test [2], in test [3], in test [4] and in test [5] was inactive.
In the case of `COCCCN1C(=O)C(=O)/C(=C(/O)c2ccc(C)cc2)C1c1ccccc1` (stereo not given), the outcome in test [1], in test [2], in test [3], in test [4] and in test [5] was inactive.
For the compound `S=c1[nH]nc(COc2ccccc2)n1/N=C/c1ccc(Cl)cc1Cl`, the outcome in test [1], in test [2], in test [3], in test [4] and in test [5] was inactive.
Regarding `Oc1oc(-c2ccccc2)nc1/C=N/c1nccs1`, the outcome in test [1], in test [3], in test [4] and in test [5] was inactive. For the same compound, in test [2], the potentiation is 29.5% (active).
As to `Cc1ccccc1CS(=O)(=O)c1nnc([C@H](Cc2ccccc2)NC(=O)OC(C)(C)C)o1`, the outcome in test [1], in test [3], in test [4] and in test [5] was inactive. Further, the potentiation in test [2] was 22.5% (active).
As for `CC(=O)Nc1ccc(S(=O)(=O)Nc2nc3ccccc3nc2Nc2ccccc2)cc1`, the outcome in test [1], in test [2], in test [3], in test [4] and in test [5] was inactive.
Regarding `O=C(CSc1nnc(NC(=O)C2CCC2)s1)Nc1ccc(N2CCOCC2)cc1`, the result in test [1], in test [2], in test [3], in test [4] and in test [5] was inactive.
As for `COc1ccc(-c2nnc(NC(=O)c3ccc(S(=O)(=O)N4CCCc5ccccc54)cc3)o2)cc1`, the outcome in test [1], in test [2], in test [3], in test [4] and in test [5] was inactive.
